TAAR1 ag – human TAAR1 agonists, primary screen, Fluo-8 calcium fluorescence, CHO RD-HGA16 cells; 0.99% of 360,000 active; activation, % at 3 µM; Trace amine-associated receptor 1 (Homo sapiens), Q96RJ0; vehicle wells 0%, saturating PEA agonist 100%;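 active means activation above the mean activation of all test compounds in the run plus 3 SD, cut at about 38% in these data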
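Assay system – CHO-derived RD-HGA16 cells with stable Gα16 and human TAAR1 · Compound dosing – one-point dosing at 3 µM (nominal) · Incubation – 17-24 h seeding, 75 min 37 °C dye, 30 min RT · Measured by – kinetic Fluo-8 calcium fluorescence · Control set – DMSO vehicle as 0%, PEA at EC100 as 100% · Repeats – single well for each compound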
OX1R antag-1 – antagonists of human orexin 1 receptor (OX1R); Orexin/Hypocretin receptor type 1 (Homo sapiens), O43613; OX1R-expressing cells, FRET antagonist read-out; inhibition, % at 6.6 µM; 1.8% of 330,000 active; AID 485270, 2010; in the data active means inhibition mostly above about 38%, no sharp cut-off; inactive means mostly below about 40%;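 further: 0% = agonist challenge alone and 100% = reference antagonist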
Target sequence (O43613 whole entry, looked up): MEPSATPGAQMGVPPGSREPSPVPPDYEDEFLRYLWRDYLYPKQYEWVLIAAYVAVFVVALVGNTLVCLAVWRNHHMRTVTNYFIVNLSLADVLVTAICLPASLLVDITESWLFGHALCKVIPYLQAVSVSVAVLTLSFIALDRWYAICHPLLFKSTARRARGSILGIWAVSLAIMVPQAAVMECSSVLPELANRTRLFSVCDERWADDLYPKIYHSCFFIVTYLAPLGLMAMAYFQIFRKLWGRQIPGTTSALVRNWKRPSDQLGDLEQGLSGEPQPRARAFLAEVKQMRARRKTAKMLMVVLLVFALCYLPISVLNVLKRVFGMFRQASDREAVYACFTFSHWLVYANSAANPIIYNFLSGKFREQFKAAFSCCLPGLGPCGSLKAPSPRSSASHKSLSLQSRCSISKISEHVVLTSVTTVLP
GPR7 antag – GPR7 receptor antagonists, primary screen, cell-based, fluorescence, single concentration. GPR7-expressing cells, fluorescence antagonist assay. 1.1% of 290,000 active. AID 1861, 2009. inhibition, % at 4.4 µM; in the data active means inhibition above about 16%, passing the limit was not always enough;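 further: cells stimulated with the agonist NPW; 0% = agonist with vehicle and 100% = vehicle without agonist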
TAAR1 antag – human TAAR1 antagonists, primary screen, Fluo-8 calcium fluorescence, CHO RD-HGA16 cells; 1.5% of 360,000 active; inhibition, % at 3 µM; antagonist; Trace amine-associated receptor 1 (Homo sapiens), Q96RJ0;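 active means inhibition above a per-plate cutoff, the mean inhibition of test compounds on that plate plus 3 SD, cut at about 49% in these data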;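 further: 0% = DMSO plus EC80 beta-PEA response and 100% = DMSO alone without agonist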
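Test system: RD-HGA16 CHO cells with stable hTAAR1 and Gα16 / Probe or stimulus: EC80 β-phenethylamine stimulus / Times: seeding 17-24 h prior, 75-min 37 °C, 30-min RT dye loading / Detection: Fluo-8 calcium-sensitive fluorescence / Read-out basis: % inhibition scaled between DMSO and EC80 PEA controls / Repeats: singlicate, one well per test compound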
OX1R antag-2 – OX1R (HCRTR1) antagonists, primary screen, fluorescence, CHO/OX1R cells, Fluo-8 calcium, orexin A; Fluo-8 calcium fluorescence; inhibition, % at 5 µM; 0.43% of 330,000 active;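 active means inhibition above its plate's threshold, mean inhibition of all tested compounds on the plate plus 3 SD, cut at about 37% in these data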;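 further: 0% = orexin A challenge wells and 100% = SB-334867-A antagonist wells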
CHO parental Ca – ATP-evoked calcium signal inhibitors, parental CHO, primary screen, counter-screen for OX1R antagonist project, cell-based, fluorescence, Fluo-8 calcium dye; 0.63% of 330,000 active; parental CHO-K1, ATP-induced calcium, Fluo-8 fluorescence; inhibition, % at 5.6 µM;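 active means inhibition above that plate's mean sample inhibition plus 3 SD, cut at about 26% in these data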;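 further: 0% = ATP-challenged DMSO wells and 100% = DMSO wells without ATP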
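Material: Parental CHO cells | Reagent: ATP | Compound dosing: Single nominal dose of 5.6 µM per compound | Detection: Intracellular calcium via Fluo-8 no-wash fluorescent dye | Read-out: % inhibition of ATP-induced calcium mobilization | Benchmarks: Low control ATP plus DMSO, high control DMSO only | Replicates: Singlicate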
TAAR1 ag confirm – human TAAR1 agonists, retest of hits, confirmation, Fluo-8 calcium fluorescence, CHO RD-HGA16 cells; shares compounds with TAAR1 ag; scaled: DMSO 0%, maximal phenethylamine 100%; activation, % at 3 µM; 82% of 2,400 active; AID 651783, 2012;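 active means activation above a cutoff set at the run's mean compound activation plus 3 SD, cut at about 39% in these data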
Ga16 ag counter – nonselective calcium mobilization agonists, CHO-Ga16 cells, counter-screen for hTAAR1 agonist project, cell-based, fluorescence, CHO-Ga16 parental line. shares compounds with TAAR1 ag. Fluo-8 calcium fluorescence; normalized to maximal ATP response, DMSO zero. activation, % at 3 µM. 50% of 2,400 active. AID 651787, 2012;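 active means activation above the run cutoff, the mean activation over all tested wells plus 3 SD, cut at about 12% in these data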;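 further: 0% = DMSO wells and 100% = maximal ATP response on the peak over basal ratio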
TAAR1 desens – TAAR1 desensitization by agonist hits, confirmation, counter-screen for TAAR1 agonist project, cell-based, fluorescence, tachyphylaxis; shares compounds with TAAR1 ag; CHO RD-HGA16 hTAAR1, Fluo-8 calcium, beta-PEA response inhibition; inhibition, % at 3 µM; 46% of 2,400 active; AID 651951, 2012;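 active means inhibition above the run cutoff, the mean inhibition of all test compounds plus 3 SD, cut at about 49% in these data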;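 further: beta-PEA stimulus applied at its EC80; loss of beta-PEA calcium signal after compound pretreatment read as receptor desensitization; 0% = DMSO with beta-PEA at EC80 and 100% = DMSO alone without agonist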
Ga16 nonsel ant – inhibition of ATP-evoked calcium response in CHO-Ga16 cells, counter-screen for TAAR1 agonist project, cell-based, fluorescence; CHO-Ga16 ATP-induced calcium, Fluo-8 fluorescence; shares compounds with TAAR1 ag; 39% of 2,400 active; inhibition, % at 3 µM;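 active means inhibition above the plate's mean compound inhibition plus 3 SD, computed per plate, cut at about 22% in these data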;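 further: 0% = EC80 ATP with DMSO and 100% = DMSO wells without ATP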
Numbers without * were called inactive. Most compounds without a hit are left out; they make up all but 4.6% or so of the library.

Cc1c(NCc2cc(Cl)cc(Cl)c2O)c(=O)n(-c2ccccc2)n1C was read as TAAR1 ag 7, OX1R antag-1 9, GPR7 antag -1, TAAR1 antag 16, OX1R antag-2 -30 and CHO parental Ca -12.
`COc1cc(NC(=S)NC(=O)c2ccccc2F)ccc1NC(=O)c1cccs1` gave TAAR1 ag 5, OX1R antag-1 13, GPR7 antag -10, TAAR1 antag -13, OX1R antag-2 -38 and CHO parental Ca -17.
`CCN1C(=O)[C@H]2[C@H]3CN=C(SCC(=O)c4ccccc4)N3[C@@](C)(C(=O)OC)[C@H]2C1=O` gave TAAR1 ag 3, OX1R antag-1 5, TAAR1 antag -1, OX1R antag-2 -1 and CHO parental Ca -7.
Screening C=CCn1c(CSc2ccccc2[N+](=O)[O-])n[nH]c1=S returned TAAR1 ag 0, OX1R antag-1 16, GPR7 antag 3, TAAR1 antag -9, OX1R antag-2 -38 and CHO parental Ca 2.
Cc1ccccc1OCCCN1CCC(C(O)(c2ccccc2)c2ccccc2)CC1 was read as TAAR1 ag 37*, TAAR1 antag 34, TAAR1 ag confirm 51*, Ga16 ag counter 19*, TAAR1 desens 38 and Ga16 nonsel ant 26*.
For CCCCCc1c(-c2ccc(Br)cc2)ncn1CCc1ccccc1OC the results were TAAR1 ag 71*, TAAR1 antag 27, TAAR1 ag confirm 74*, Ga16 ag counter 7, TAAR1 desens 48 and Ga16 nonsel ant 25*.
`CC1(C)CCCC2(C)C1CCC1(C)OC(=O)CCC12` (stereo not drawn) gave TAAR1 ag 4 and TAAR1 antag -16.
O=C(NCc1cccnc1)c1ccc(COc2ccc(Cl)cc2Cl)o1 was read as TAAR1 ag 6, OX1R antag-1 16, GPR7 antag -3, TAAR1 antag 4, OX1R antag-2 -18 and CHO parental Ca -10.
For Cc1ccc(NNC(=O)c2cc(C(C)(C)C)nn2Cc2ccccc2)cc1 the results were TAAR1 ag -3, OX1R antag-1 12, GPR7 antag -10, TAAR1 antag -22, OX1R antag-2 -19 and CHO parental Ca -13.
COc1ccc(N(CC(=O)N2CCc3ccccc3C2)S(C)(=O)=O)cc1OC was read as TAAR1 ag 51*, OX1R antag-1 13, GPR7 antag -4, TAAR1 antag -8, OX1R antag-2 -12, CHO parental Ca -2, TAAR1 ag confirm 28, Ga16 ag counter 3, TAAR1 desens 4 and Ga16 nonsel ant 9.
For CCC(C)NC(=O)c1ccc2c(c1)S(=O)(=O)c1ccccc1C2=O (stereo not drawn) the results were TAAR1 ag 2, GPR7 antag -11 and TAAR1 antag 4.
For COC(=O)Nc1nc2c(C)cccc2s1 the results were TAAR1 ag 5, OX1R antag-1 10, GPR7 antag -12, TAAR1 antag -10, OX1R antag-2 -17 and CHO parental Ca -9.
`Cc1ccc([C@H]2C[C@H](O)[C@@H](n3cc(COC(=O)c4ccccc4)nn3)CN2C(=O)c2cccs2)cc1` gave TAAR1 ag 2 and TAAR1 antag -5.
CCCC(C(=O)Nc1ccc(S(=O)(=O)N2CCOCC2)cc1)c1ccccc1 (stereo not drawn) was read as TAAR1 ag 96*, OX1R antag-1 5, TAAR1 antag 57*, OX1R antag-2 28, CHO parental Ca 11, TAAR1 ag confirm 86*, Ga16 ag counter 46*, TAAR1 desens 69* and Ga16 nonsel ant 34*.
`Cc1ccc(C)c(NC(=S)N(C)CCc2ccccn2)c1` gave TAAR1 ag 45*, OX1R antag-1 0, GPR7 antag -8, TAAR1 antag -9, OX1R antag-2 2, CHO parental Ca -5, TAAR1 ag confirm 39*, Ga16 ag counter 0, TAAR1 desens -2 and Ga16 nonsel ant -1.
Screening O=c1c2nnn(-c3ccc(Br)cc3)c2ncn1Cc1ccccn1 returned TAAR1 ag 1, OX1R antag-1 -4, GPR7 antag -7, TAAR1 antag -23, OX1R antag-2 -18 and CHO parental Ca -8.
For CCCCC(=O)NC(=S)NNC(=O)c1ccc(Cl)cc1Cl the results were TAAR1 ag 106*, GPR7 antag -3, TAAR1 antag 49*, TAAR1 ag confirm 131*, Ga16 ag counter 110*, TAAR1 desens 79* and Ga16 nonsel ant 55*.
For COc1cc(/C=C2\SC(=O)N(CCN)C2=O)ccc1OS(=O)(=O)c1cc(C)ccc1C the results were TAAR1 ag 54*, GPR7 antag 13, TAAR1 antag -3, TAAR1 ag confirm 72*, Ga16 ag counter 29*, TAAR1 desens 57* and Ga16 nonsel ant 18.
Screening O=C1[C@H](c2ccccc2)[C@@H](c2ccncc2)N1c1ccncc1 returned TAAR1 ag 1 and TAAR1 antag -12.
Screening CSc1ccccc1NC(=O)CN(C)C(=O)C(C)SCc1nc2sc(C)c(C)c2c(=O)[nH]1 (stereo not drawn) returned TAAR1 ag 1 and TAAR1 antag 6.
Screening O=C(O)CSCC(=O)N1CCN(c2ncnc3scc(-c4ccccc4)c23)CC1 returned TAAR1 ag -1, OX1R antag-1 4, GPR7 antag 1, TAAR1 antag 11, OX1R antag-2 -18 and CHO parental Ca -5.

High-throughput results: PubChem, The Scripps Research Institute Molecular Screening Center
